The species named for assay [1] is Mus musculus. The assay is described as follows: Compound was evaluated for its lack of depresant effect on the CNS as measured by the forced coordinated motor activity on 10 mice. Type of assay: functional.
Assay [2] concerns Mus musculus. Put plainly: Lack of depressant effect on the CNS as measured by the forced coordinated motor activity on mice was expressed as time elapsed from dosing required to obtain maximum hypotensive or antihypertensive effect. Type of assay: functional, Central nervous system.
For assay [3], the system named is Rattus norvegicus. Put plainly: Change in heart rate after 6 hours of dosing was measured in conscious normotensive male rats at a dose of 5 mg/kg administered intraperitoneally in 5 rats. In kind it is functional. The conditions noted are these: route intraperitoneal. Put shortly:
(§1)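 Heart rate was recorded electronically through the blood-pressure recorder during tail-cuff measurement in conscious normotensive male rats (250–300 g), restrained in Plexiglass tubes at 37 °C. Dosing was intraperitoneal, and change from the pre-dose rate was followed to 48 h.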

Assay [4] relates to Rattus norvegicus. Put plainly: Change in heart rate after 48 hours of dosing was measured in conscious normotensive male rats at a dose of 5 mg/kg administered intraperitoneally in 5 rats. Type of assay: functional. The conditions noted are these: route intraperitoneal. Put shortly:
as §1

In assay [5] the test system is Rattus norvegicus. Put plainly: Change in blood pressure after 18 hours of dosing was measured in conscious normotensive male rats at a dose of 5 mg/kg administered intraperitoneally in 5 rats. In kind it is functional. The conditions noted are these: route intraperitoneal. In short, it runs like this:
(§2)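 Conscious normotensive male rats (250–300 g) were restrained in Plexiglass tubes kept at 37 °C. Systolic pressure was read indirectly at the tail root using a tail cuff and a sphygmomanometer with a crystal-microphone pulse pick-up. Dosing was intraperitoneal, and change from the pre-dose value was followed to 48 h.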

Assay [6] relates to Rattus norvegicus. The assay is described as follows: Systolic blood pressure was measured prior to dosing in conscious normotensive male rats at a dose of 5 mg/kg administered intraperitoneally in 5 rats. In kind it is functional. The conditions noted are these: route intraperitoneal. Put shortly: as §2
Assay [7] deals with Rattus norvegicus. The assay is described as follows: Change in blood pressure after 6 hours of dosing was measured in conscious normotensive male rats at a dose of 5 mg/kg administered intraperitoneally in 5 rats. Type of assay: functional. The conditions noted are these: route intraperitoneal. In short, it runs like this: as §2
Assay [8] relates to Rattus norvegicus. Put plainly: Change in heart rate after 24 hours of dosing was measured in conscious normotensive male rats at a dose of 5 mg/kg administered intraperitoneally in 5 rats. Type of assay: functional. The conditions noted are these: route intraperitoneal. Put shortly:
as §1

For assay [9], the system named is Rattus norvegicus. The assay is described as follows: Change in blood pressure after 24 hours of dosing was measured in conscious normotensive male rats at a dose of 5 mg/kg administered intraperitoneally in 5 rats. Type of assay: functional. The conditions noted are these: route intraperitoneal. Put shortly: as §2
Assay [10] relates to Rattus norvegicus. The assay is described as follows: Heart rate was measured prior to dosing in conscious normotensive male rats at a dose of 5 mg/kg administered intraperitoneally in 5 rats. In kind it is functional. The conditions noted are these: route intraperitoneal. Put shortly: as §1
Assay [11] deals with Rattus norvegicus. Put plainly: Change in blood pressure after 48 hours of dosing was measured in conscious normotensive male rats at a dose of 5 mg/kg administered intraperitoneally in 5 rats. In kind it is functional. The conditions noted are these: route intraperitoneal. Put shortly:
as §2

Assay [12] relates to Rattus norvegicus. The assay is described as follows: Change in blood pressure after 12 hours of dosing was measured in conscious normotensive male rats at a dose of 5 mg/kg administered intraperitoneally in 5 rats. In kind it is functional. The conditions noted are these: route intraperitoneal. In short, it runs like this:
as §2

Assay [13] relates to Rattus norvegicus. Put plainly: Change in blood pressure after 3 hours of dosing was measured in conscious normotensive male rats at a dose of 5 mg/kg administered intraperitoneally in 5 rats. The conditions noted are these: route intraperitoneal. In kind it is functional. Put shortly: as §2
The subject of assay [14] is Rattus norvegicus. The assay is described as follows: Change in heart rate after 18 hours of dosing was measured in conscious normotensive male rats at a dose of 5 mg/kg administered intraperitoneally in 5 rats. The conditions noted are these: route intraperitoneal. Type of assay: functional. Put shortly:
as §1

For assay [15], the system named is Rattus norvegicus. The assay is described as follows: Change in heart rate after 12 hours of dosing was measured in conscious normotensive male rats at a dose of 5 mg/kg administered intraperitoneally in 5 rats. Type of assay: functional. The conditions noted are these: route intraperitoneal. In short, it runs like this:
as §1

A short description of assay [16]: Ratio of performance time under the effect and corresponding control performance time. Type of assay: functional. Put shortly: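 Female mice (20–25 g), in groups of 10, were trained on a 3 cm rod at 15 rpm and tested 6 h after intraperitoneal dosing. The activity ratio is the group performance time under drug divided by the control group performance time.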

For assay [17], the system named is Rattus norvegicus. Put plainly: Change in heart rate after 3 hours of dosing was measured in conscious normotensive male rats at a dose of 5 mg/kg administered intraperitoneally in 5 rats. Type of assay: functional. The following applies: route intraperitoneal. In short, it runs like this:
as §1

As to `COC(=O)[C@H]1[C@H]2C[C@@H]3c4[nH]c5cc(OC)ccc5c4CCN3C[C@H]2C[C@@H](OC(=O)c2cc(OC)c(OC)c(OC)c2)[C@@H]1OC` [RESERPINE], in the assay listed under Mus musculus [1], the Group performance time was 9 s. The Time with Mus musculus [2] was determined as 6 h. The “Change in heart rate” value in the assay on Rattus norvegicus [3] is -44; in the assay with Rattus norvegicus [4], -10; in the assay with Rattus norvegicus [8], -32; in the assay on Rattus norvegicus [14], -40; in the assay on Rattus norvegicus [15] it was -40; in the assay with Rattus norvegicus [17], -34. In addition, the “Change in BP” value is -10 in the assay on Rattus norvegicus [5]; -23 in the assay with Rattus norvegicus [7]; -12 with Rattus norvegicus [9]; -7 with Rattus norvegicus [11]; -16 with Rattus norvegicus [12]; -18 in the assay with Rattus norvegicus [13]. Besides, in the assay on Rattus norvegicus [6], the BP came out at 117 mmHg. This compound also returned a Heart rate in the assay with Rattus norvegicus [10] of 364 beats min-1. The Activity ratio in assay [16] was less than 0.08.

Source of the values: ChEMBL document CHEMBL1122512, “Investigations on the chemistry of berbanes. 10. Synthesis of raunescinone analogues with hypotensive and antihypertensive activity” (1984).
